Source: ChEMBL document CHEMBL1122346, “Antihypertensive activity of 6-arylpyrido[2,3-d]pyrimidin-7-amine derivatives. 2. 7-Acyl amide analogues” (J Med Chem, 1983)
≈ marks a conversion by molar mass, not a printed value.

Columns and labels:
Rattus norvegicus [1] = experiment: Antihypertensive activity rating in conscious SHR after 10 hr post dose at 10 mg/kg (po); Range 10-20%; format: functional
[2] = Half-life measured in 1:1 ratio of MeOH and phosphate buffer at pH 7; Stable; format: ADME
Outline: (§1)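 Hydrolytic stability was tested at room temperature on solutions of ca. 0.001-0.002%. Media were 0.1 N HCl (pH ~1.5), 50% MeOH/pH 7 phosphate buffer (pH ~8.0), and 50% MeOH/0.05 N aqueous NaOH (pH ~12.2). Changes in the UV spectrum were followed over 2 weeks.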

[3] = Solubility, determined in phosphate buffer at pH 7; format: physicochemical
Outline: (§2)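 Dissolved compound was quantified by UV absorption. For the pH 7 value, the acidic solution was brought to pH 7 to give the unprotonated base, the precipitate was removed, and the supernatant was assayed again by UV.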

Rattus norvegicus [4] = experiment: Antihypertensive activity rating in conscious SHR after 10 hr post dose at 50 mg/kg (po); format: functional
Rattus norvegicus [5] = experiment: Antihypertensive activity rating in conscious SHR after 24 hr post dose at 50 mg/kg (po); format: functional
Rattus norvegicus [6] = species: Rattus norvegicus; experiment: Maximum percent decrease in blood pressure in SHR ( hour post dose in parentheses); format: functional
Rattus norvegicus [7] = experiment: Antihypertensive activity rating in conscious SHR after 2 hr post dose at 50 mg/kg (po); Range 10-20%; format: functional
[8] = Solubility, determined in 0.1 N HCl; format: physicochemical; details: read-out: S; outline: as §2
[9] = Half-life measured in 0.1 N HCl (*-<5% change after 14 days at 25 degrees C; Stable; format: ADME; details: buffer, 336 h; outline: as §1
Rattus norvegicus [10] = experiment: Antihypertensive activity rating in conscious SHR after 24-72 hr post dose at 10 mg/kg (po); Range 10-20%; format: functional
Rattus norvegicus [11] = experiment: Antihypertensive activity rating in conscious SHR after 10 h post dose at 10 mg/kg (po); 0=No significant reduction; format: functional
Rattus norvegicus [12] = experiment: Antihypertensive activity rating in conscious SHR after 2 hr post dose at 10 mg/kg (po); 0=No significant reduction; format: functional
[13] = Half-life measured in 1:1 ratio of MeOH and 0.1 N NaOH; format: ADME; details: 1:1 MeOH / 0.1 N NaOH; outline: as §1
[14] = Half-life measured in 0.1 N HCl; Stable; format: ADME; details: buffer; outline: as §1
[15] = pKa value, measured in 67% DMF/water
Rattus norvegicus [16] = experiment: Antihypertensive activity rating in conscious SHR after 10 hr post dose at 50 mg/kg (po); Range 20-30%; format: functional
[17] = pKa value, measured in 67% of DMF; format: physicochemical; details: 67% DMF
Outline: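 Dissociation constants were found by potentiometric titration in 67% N,N-dimethylformamide/water.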

Rattus norvegicus [18] = experiment: Antihypertensive activity rating in conscious SHR after 24 h post dose at 50 mg/kg (po); Range 20-30%; format: functional
[19] = Half-life measured in 1:1 ratio of MeOH and phosphate buffer at pH 7; 15-17; format: ADME; details: 1:1 MeOH / phosphate buffer; outline: as §1
Rattus norvegicus [20] = experiment: Antihypertensive activity in conscious spontaneously hypertensive rats 2 hr following 50 mg/kg p.o.; No significant reduction.; format: functional; details: route oral
Rattus norvegicus [21] = experiment: Antihypertensive activity in conscious spontaneously hypertensive rats 10 hr following 50 mg/kg p.o.; Range 10-20%.; format: functional; details: route oral
Rattus norvegicus [22] = experiment: Antihypertensive activity rating in conscious SHR after 18 hr post dose at 50 mg/kg (po); Range 10-20%; format: functional
Rattus norvegicus [23] = experiment: Antihypertensive activity rating in conscious SHR after 2 hr post dose at 50 mg/kg (po); format: functional
Rattus norvegicus [24] = experiment: Antihypertensive activity rating in conscious SHR after 24 hr post dose at 10 mg/kg (po); 0=no significant reduction; format: functional
Rattus norvegicus [25] = experiment: Antihypertensive activity rating in conscious SHR after 2 hr post dose at 10 mg/kg (po); Range 10-20%; format: functional
Rattus norvegicus [26] = experiment: Antihypertensive activity rating in conscious SHR after 18 hr post dose at 50 mg/kg (po); format: functional
Rattus norvegicus [27] = experiment: Antihypertensive activity rating in conscious SHR after 18 hr post dose at 50 mg/kg (po); 0=No significant reduction; format: functional
Rattus norvegicus [28] = experiment: Antihypertensive activity in conscious spontaneously hypertensive rats 10 hr following 50 mg/kg p.o.; No significant reduction.; format: functional; details: route oral

solubility [3] | solubility [8] | SMILES | Activity rating (Rattus norvegicus [1]) | Activity rating (Rattus norvegicus [4]) | Decrease (Rattus norvegicus [6]) | Activity rating (Rattus norvegicus [7]) | Activity rating (Rattus norvegicus [10]) | Activity rating (Rattus norvegicus [12]) | Activity rating (Rattus norvegicus [20]) | also measured
7 µg/mL (≈ 0.0229 mM) | 4850 µg/mL (≈ 15.9 mM) | Cc1ncc2cc(-c3c(Cl)cccc3Cl)c(N)nc2n1 | 10% | >30% | 32% | 10% | 10% | – | – | T1/2 [2]: Stable; Activity rating (Rattus norvegicus [5]): >30%; T1/2 [9]: Stable
– | – | Cc1ncc2cc(-c3c(Cl)cccc3Cl)c(NC(=O)c3ccc([N+](=O)[O-])cc3)nc2n1 | – | – | – | – | – | 0% | – | Activity rating (Rattus norvegicus [11]): 0%
220 µg/mL (≈ 0.551 mM) | 6600 µg/mL (≈ 16.5 mM) | Cc1ncc2cc(-c3c(Cl)cccc3Cl)c(NC(=O)c3ccco3)nc2n1 | 10% | – | 27% | 10% | 10% | 0% | – | half-life [13]: 4 h; T1/2 [14]: Stable; pKa [15]: 10.7; Activity rating (Rattus norvegicus [16]): 20%; pKa [17]: 4.3; Activity rating (Rattus norvegicus [18]): 20%; half-life [19]: 360 h
– | – | Cc1ncc2cc(-c3c(Cl)cccc3Cl)c(O)nc2n1 | – | – | 10% | – | – | – | 0% | Activity rating (Rattus norvegicus [21]): 10%; Activity rating (Rattus norvegicus [22]): 10%
– | – | CCC(=O)Nc1nc2nc(C)ncc2cc1-c1c(Cl)cccc1Cl | 10% | >30% | 35% | – | – | – | – | Activity rating (Rattus norvegicus [23]): >30%; Activity rating (Rattus norvegicus [24]): 0; Activity rating (Rattus norvegicus [25]): 10%; Activity rating (Rattus norvegicus [26]): >30%
– | – | Cc1ncc2cc(-c3c(Cl)cccc3Cl)c(NC(=O)NC(C)(C)C)nc2n1 | – | – | – | – | – | – | 0% | Activity rating (Rattus norvegicus [27]): 0%; Activity rating (Rattus norvegicus [28]): 0%
